High-throughput results as filed in PubChem.
Shown are actives, neighbours in structure and some others; about 3.3% of the full set was active somewhere.
PRMT1 FP inh = blocks human protein arginine methyltransferase 1; Q99873; recombinant PRMT1, activity-based probe fluorescence polarization; inhibition, % at 2.79 µM; hit rate 1.3% among 370,000;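 active means inhibition above about 21% made by adding two undisclosed values, limit read from the data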
Target sequence (Q99873 whole entry, looked up): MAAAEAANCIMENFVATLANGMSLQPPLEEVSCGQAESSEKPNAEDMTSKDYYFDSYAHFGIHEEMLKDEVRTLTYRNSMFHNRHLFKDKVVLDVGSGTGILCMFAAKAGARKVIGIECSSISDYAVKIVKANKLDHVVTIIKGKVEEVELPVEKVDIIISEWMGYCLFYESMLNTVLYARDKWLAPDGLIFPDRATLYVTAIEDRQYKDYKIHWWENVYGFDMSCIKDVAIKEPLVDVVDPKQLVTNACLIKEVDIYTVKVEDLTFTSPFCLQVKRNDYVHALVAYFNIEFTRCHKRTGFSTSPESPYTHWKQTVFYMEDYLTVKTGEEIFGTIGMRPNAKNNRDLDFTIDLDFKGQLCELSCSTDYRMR
MBD2 inh = blocks human MBD2 binding to methylated DNA. Q9UBB5. TR-FRET, MBD2 binding to methylated oligonucleotide. inhibition, % at 4.4 µM. hit rate 0.31% among 370,000. AID 686964; in the data active means inhibition above about 13%
SIAE primary = inhibitors of human sialic acid acetylesterase SIAE; hit rate 0.69% among 370,000; SIAE FP-Rh probe binding, fluorescence polarization; Q9HAT2; inhibition, % at 9.66 µM;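 active means inhibition above a cutoff: mean of compounds within the control limits plus 3 SD of those, cut at about 17% in these data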;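 further: 0% = plate median of compound wells and 100% = probe without SIAE protein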
LEDGF integ inh = blocks HIV-1 LEDGF/p75-dependent DNA integration; hit rate 0.64% among 370,000; TR-FRET IN-LEDGF/p75 DNA integration, Eu/Cy5; AID 743269; inhibition, % at 3.7 µM;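 active means inhibition above the screen-wide mean plus 3 SD, cut at about 13% in these data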;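 further: signal is the Cy5 over europium emission ratio at 671 and 618 nm; 0% = plate median of compound wells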
TDP2 inh = blocks human TDP2 phosphodiesterase activity | O95551 | recombinant TDP2, T5PNP hydrolysis, p-nitrophenol absorbance 415 nm | inhibition, % at 12.8 µM | hit rate 0.34% among 370,000 | AID 720702;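 active means inhibition above the mean of all tested compounds plus 3 SD, set per campaign, cut at about 25% in these data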;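 further: 0% = DMSO with enzyme and 100% = buffer with substrate but no TDP2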
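System: recombinant human TDP2 / Amount: 120 nM TDP2 per well / Also added: 5 mM T5PNP chromogenic substrate / Doses: 12.8 µM single point, 1% DMSO / Incubation: 2 h at 37 °C / Detection: p-Nitrophenol epi absorbance / Evaluation: % inhibition relative to enzyme-containing and enzyme-free wells / Repeats: singlicate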
UHRF1 binding = human UHRF1 methylated DNA binding inhibitors. Q96T88. UHRF1 binding to methylated oligo, TR-FRET. inhibition, % at 4.4 µM. hit rate 0.75% among 370,000. AID 687016; in the data active means inhibition above about 21%;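 further: UHRF1 SRA domain binding a hemimethylated CpG hairpin DNA probe; 0% = median of test compound wells and 100% = reference inhibitor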
SIAE inh conf = confirmation of human SIAE inhibitors; shares compounds with SIAE primary; hit rate 13% among 2,300; AID 1117263; SIAE FP-Rh activity-based probe, fluorescence polarization; inhibition, % at 9.66 µM;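 active means mean inhibition of the replicates above the hit cutoff set in the primary screen, cut at about 17% in these data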;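 further: 0% = SIAE with DMSO and probe and 100% = probe without SIAE; inhibitors lower polarization as more probe stays unbound to SIAE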
Starred values were filed as active, the others as inactive; / = no result shown.

SMILES	PRMT1 FP inh	MBD2 inh	SIAE primary	LEDGF integ inh	TDP2 inh	UHRF1 binding	SIAE inh conf
Cn1cc([N+](=O)[O-])c(C(=O)N/N=C/c2ccncc2)n1	-4	5	17*	-1	-16	-1	3
O=C(CCc1c[nH]c2ccccc12)NCCc1ccc2c(c1)OCCO2	7	0	17*	-2	6	1	-2
Cc1ccccc1NC(=S)N1CCN(c2ccccc2)CC1	-3	-5	18*	5	1	-4	3
Cc1ccccc1CN1CCN(C(=O)[C@H]2O[C@@H](n3cnc(C(N)=O)n3)[C@H](O)[C@@H]2O)CC1	-1	4	19*	-1	-2	-2	29*
CC(=O)Nc1ccc(NC2=CC(=O)c3ccccc3C2=O)cc1	-3	-5	2	1	-12	12	/
COc1ccc(Nc2nc(N)c([N+](=O)[O-])c(NCc3ccccc3)n2)cc1	-9	-1	24*	7	8	-3	5
COC(=O)C/C=C/[C@H](C)[C@@H](NC(=O)C(F)(F)F)c1ccccc1Br	-2	2	2	1	3	-3	/
C=CCN1C(=O)[C@@H](CC(=O)N2CCN(C(=O)OCC)CC2)[C@]2(C(=O)OC)CCCCC=C12	-1	5	9	-2	8	2	/
O=C(Cc1c[nH]c2ccccc12)Nc1ccc(Nc2cccnc2)c(-c2cccc(Cl)c2)c1	-4	1	9	0	4	-3	/
CC1CC(C)CN(CCCNS(=O)(=O)c2cc3c(cc2Br)CCN3C(=O)C2CC2)C1 (stereo not drawn)	-5	0	5	10	-5	-4	/
CCOC(=O)c1[nH]c(C)c(C(=O)OC)c1C	1	0	-1	-1	4	0	/
O=C(CCc1c[nH]c2ccccc12)Nc1ccc(Nc2ccccc2)cc1	4	0	17*	-5	0	2	13
CC(=O)NCCC(=O)Nc1cc(S(=O)(=O)Nc2ccc(Cl)cc2)ccc1N1CCCC1	3	1	18*	-1	7	1	4
COc1ccc(N2CCN(c3ccc(NC(=O)/C=C\C(=O)O)cc3)CC2)cc1	7	-2	18*	9	4	-4	4
CC(C)[C@H](NC(=O)OCc1ccccc1)C(=O)N[C@@H](Cc1ccccc1)C1(O)CN(C)C(C(=O)NCc2ccccn2)CO1 (stereo partly drawn)	4	3	0	-1	-1	-2	/
CC(C)=C1C2CCC1C(C(=O)NCCc1ccccc1)C2C(=O)O (stereo not drawn)	-2	3	21*	-3	12	3	-2
COc1cc(-c2nc3ccccn3c2/N=C/c2ccc(F)cc2)ccc1O	-5	4	3	-1	4	-4	/
CC(C)c1ccc(NC2CCCN(C(=O)CN3C(=O)CSC3=O)C2)cc1 (stereo not drawn)	-1	8	17*	-2	-13	1	-1
CCCC(=O)C1=C(O)C(C(=O)OC)C(C)(C)CC1=Nc1ccc(N)cc1 (stereo not drawn)	2	3	-2	0	5	1	/
O=C(N/N=C/c1c[nH]c2ccccc12)c1cc(Cl)ccc1O	2	4	18*	-3	-2	-1	4
COc1c(S(=O)(=O)N2CCN(C(=O)c3ccco3)CC2)ccc(Cl)c1Cl	-1	3	73*	1	12	-2	2
Fc1ccccc1-c1n[nH]c(=S)n1N=Cc1cccc(OCc2ccccc2)c1	17	4	-1	-1	4	-2	/
COC(=O)[C@@]12CCCCC3=C1N(CCC3)C(=O)[C@H]2CC(=O)N1CCC(c2ccccc2)CC1	3	2	4	1	3	1	/
COCc1[nH]nc2c1C(c1ccc(F)cc1)N(c1ccc(OC)cc1)C2=O (stereo not drawn)	-6	-1	0	1	-9	3	/
O=C(CCC1CCCC1)NCc1cccs1	-2	-6	-5	-2	-9	-2	/
COC(=O)c1ccc(Oc2nc3c(c(=O)n(C)c(=O)n3C)n2CCC(C)C)cc1	-1	0	28*	1	-4	-3	-3
COC(=O)[C@H](C(C)C)N(Cc1cn(Cc2ccccc2)nn1)S(=O)(=O)c1ccc(F)cc1Br	3	7	1	1	-5	16	/
